Key:
Settings in all cases: stereoisomer not certain
OR10J5 (Homo sapiens) = biological target: T1, OR10J5 (Homo sapiens) (UniProt Q8NHC4)
T1 sequence (whole entry): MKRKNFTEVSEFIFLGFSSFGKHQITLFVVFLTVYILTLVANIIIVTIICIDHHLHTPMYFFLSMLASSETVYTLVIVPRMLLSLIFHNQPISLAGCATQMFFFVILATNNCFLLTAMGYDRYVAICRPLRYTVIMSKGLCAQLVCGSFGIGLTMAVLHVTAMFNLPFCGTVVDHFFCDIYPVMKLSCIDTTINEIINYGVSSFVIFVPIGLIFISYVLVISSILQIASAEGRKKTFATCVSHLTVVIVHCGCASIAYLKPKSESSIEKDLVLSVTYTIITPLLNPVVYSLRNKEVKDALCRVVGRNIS
Summary of the method: (§1)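 Each receptor–molecule pair is labelled responsive or non-responsive (inactive) according to whether the original authors judged the measured signal statistically different from baseline. The data were taken from the main text and supplementary material of published papers and checked for typos and inconsistencies. Assay methods differed by source, with transient luciferase assays in mammalian cell lines being common.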

OR10H4 (Homo sapiens) = biological target: T2, OR10H4 (Homo sapiens) (UniProt Q8NGA5)
T2 sequence (whole entry): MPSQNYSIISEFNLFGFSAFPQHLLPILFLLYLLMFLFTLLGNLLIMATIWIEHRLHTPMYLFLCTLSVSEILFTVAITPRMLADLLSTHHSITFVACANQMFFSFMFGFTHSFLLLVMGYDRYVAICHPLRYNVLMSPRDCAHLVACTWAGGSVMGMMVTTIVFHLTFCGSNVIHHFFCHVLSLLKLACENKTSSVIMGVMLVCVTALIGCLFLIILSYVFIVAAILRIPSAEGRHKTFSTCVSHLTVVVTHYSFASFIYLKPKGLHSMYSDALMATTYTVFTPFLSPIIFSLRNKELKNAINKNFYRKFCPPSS
Summary of the method: as §1

OR10H5 (Homo sapiens) = biological target: T3, OR10H5 (Homo sapiens) (UniProt Q8NGA6)
T3 sequence (whole entry): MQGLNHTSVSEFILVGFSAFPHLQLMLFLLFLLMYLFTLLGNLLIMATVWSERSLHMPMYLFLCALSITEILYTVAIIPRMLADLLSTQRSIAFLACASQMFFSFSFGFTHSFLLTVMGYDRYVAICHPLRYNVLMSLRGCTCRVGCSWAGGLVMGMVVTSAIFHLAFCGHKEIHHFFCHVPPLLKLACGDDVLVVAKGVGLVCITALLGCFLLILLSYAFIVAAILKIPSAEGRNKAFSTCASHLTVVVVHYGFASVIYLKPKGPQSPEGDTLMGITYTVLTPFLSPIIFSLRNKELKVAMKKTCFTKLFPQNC
Summary of the method: as §1

OR10J1 (Homo sapiens) = biological target: T4, OR10J1 (Homo sapiens) (UniProt P30954)
T4 sequence (whole entry): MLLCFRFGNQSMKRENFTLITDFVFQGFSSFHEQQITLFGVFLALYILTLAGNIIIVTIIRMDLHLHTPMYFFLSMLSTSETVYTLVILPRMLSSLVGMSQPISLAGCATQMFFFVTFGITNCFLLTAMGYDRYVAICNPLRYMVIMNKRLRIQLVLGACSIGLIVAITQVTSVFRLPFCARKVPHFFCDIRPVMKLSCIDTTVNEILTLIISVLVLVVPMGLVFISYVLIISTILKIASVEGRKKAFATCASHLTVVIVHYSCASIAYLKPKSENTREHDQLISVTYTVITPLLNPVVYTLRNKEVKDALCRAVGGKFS
Summary of the method: as §1

OR10J3 (Homo sapiens) = biological target: T5, OR10J3 (Homo sapiens) (UniProt Q5JRS4)
T5 sequence (whole entry): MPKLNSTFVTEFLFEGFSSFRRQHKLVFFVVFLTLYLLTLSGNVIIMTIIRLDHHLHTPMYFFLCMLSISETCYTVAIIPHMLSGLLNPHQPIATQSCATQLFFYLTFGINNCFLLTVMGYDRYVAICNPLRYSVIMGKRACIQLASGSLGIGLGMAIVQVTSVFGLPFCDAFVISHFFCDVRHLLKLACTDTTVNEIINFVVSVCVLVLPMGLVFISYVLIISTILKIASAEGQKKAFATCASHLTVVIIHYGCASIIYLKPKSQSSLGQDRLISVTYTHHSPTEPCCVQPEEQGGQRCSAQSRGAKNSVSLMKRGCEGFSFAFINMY
Summary of the method: as §1

OR10K1 (Homo sapiens) = biological target: T6, OR10K1 (Homo sapiens) (UniProt Q8NGX5)
T6 sequence (whole entry): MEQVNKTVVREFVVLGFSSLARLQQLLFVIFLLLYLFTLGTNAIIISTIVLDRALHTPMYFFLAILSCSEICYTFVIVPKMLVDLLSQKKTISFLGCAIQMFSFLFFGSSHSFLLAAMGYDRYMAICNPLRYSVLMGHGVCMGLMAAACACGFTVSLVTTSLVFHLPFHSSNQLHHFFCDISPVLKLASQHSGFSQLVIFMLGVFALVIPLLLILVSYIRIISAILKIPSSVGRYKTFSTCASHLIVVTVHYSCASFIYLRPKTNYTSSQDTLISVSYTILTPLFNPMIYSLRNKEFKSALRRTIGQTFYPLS
Summary of the method: as §1

OR10P1 (Homo sapiens) = biological target: T7, OR10P1 (Homo sapiens) (UniProt Q8NGE3)
T7 sequence (whole entry): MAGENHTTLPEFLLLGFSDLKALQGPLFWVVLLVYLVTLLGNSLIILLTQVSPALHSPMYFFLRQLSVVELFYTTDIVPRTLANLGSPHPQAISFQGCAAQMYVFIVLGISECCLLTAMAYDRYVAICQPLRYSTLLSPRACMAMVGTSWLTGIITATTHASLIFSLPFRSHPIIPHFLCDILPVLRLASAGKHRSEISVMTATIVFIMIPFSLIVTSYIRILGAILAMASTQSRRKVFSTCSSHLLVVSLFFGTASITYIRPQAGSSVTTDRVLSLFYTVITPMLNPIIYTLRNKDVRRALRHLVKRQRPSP
Summary of the method: as §1

OR10Q1 (Homo sapiens) = biological target: T8, OR10Q1 (Homo sapiens) (UniProt Q8NGQ4)
T8 sequence (whole entry): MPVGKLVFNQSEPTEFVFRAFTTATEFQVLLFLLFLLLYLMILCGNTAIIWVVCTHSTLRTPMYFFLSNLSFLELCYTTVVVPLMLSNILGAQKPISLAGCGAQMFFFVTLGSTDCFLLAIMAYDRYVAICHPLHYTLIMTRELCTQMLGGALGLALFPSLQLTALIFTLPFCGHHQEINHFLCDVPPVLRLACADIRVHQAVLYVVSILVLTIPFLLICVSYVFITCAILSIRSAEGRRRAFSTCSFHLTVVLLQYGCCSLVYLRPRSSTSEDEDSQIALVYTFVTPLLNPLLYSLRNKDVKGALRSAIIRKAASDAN
Summary of the method: as §1

OR10R2 (Homo sapiens) = biological target: T9, OR10R2 (Homo sapiens) (UniProt Q8NGX6)
T9 sequence (whole entry): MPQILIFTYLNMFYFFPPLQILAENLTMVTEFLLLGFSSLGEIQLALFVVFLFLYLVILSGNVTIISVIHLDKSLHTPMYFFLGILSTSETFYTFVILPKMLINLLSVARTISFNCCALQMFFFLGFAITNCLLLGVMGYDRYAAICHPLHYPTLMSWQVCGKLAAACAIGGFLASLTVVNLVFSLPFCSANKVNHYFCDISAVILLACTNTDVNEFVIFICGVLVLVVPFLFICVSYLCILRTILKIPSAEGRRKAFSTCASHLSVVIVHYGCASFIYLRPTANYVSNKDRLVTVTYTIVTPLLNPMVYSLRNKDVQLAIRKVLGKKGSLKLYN
Summary of the method: as §1

OR10S1 (Homo sapiens) = biological target: T10, OR10S1 (Homo sapiens) (UniProt Q8NGN2)
T10 sequence (whole entry): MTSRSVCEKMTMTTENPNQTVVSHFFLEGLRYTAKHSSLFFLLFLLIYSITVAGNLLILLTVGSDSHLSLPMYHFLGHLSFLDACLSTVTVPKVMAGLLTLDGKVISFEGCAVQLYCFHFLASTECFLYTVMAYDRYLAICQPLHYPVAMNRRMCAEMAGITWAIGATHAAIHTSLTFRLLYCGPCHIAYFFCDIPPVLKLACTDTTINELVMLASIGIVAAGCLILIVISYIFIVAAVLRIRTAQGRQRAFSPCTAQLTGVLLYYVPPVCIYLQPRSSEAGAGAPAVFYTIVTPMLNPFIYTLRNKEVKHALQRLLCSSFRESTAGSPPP
Summary of the method: as §1

OR10T2 (Homo sapiens) = biological target: T11, OR10T2 (Homo sapiens) (UniProt Q8NGX3)
T11 sequence (whole entry): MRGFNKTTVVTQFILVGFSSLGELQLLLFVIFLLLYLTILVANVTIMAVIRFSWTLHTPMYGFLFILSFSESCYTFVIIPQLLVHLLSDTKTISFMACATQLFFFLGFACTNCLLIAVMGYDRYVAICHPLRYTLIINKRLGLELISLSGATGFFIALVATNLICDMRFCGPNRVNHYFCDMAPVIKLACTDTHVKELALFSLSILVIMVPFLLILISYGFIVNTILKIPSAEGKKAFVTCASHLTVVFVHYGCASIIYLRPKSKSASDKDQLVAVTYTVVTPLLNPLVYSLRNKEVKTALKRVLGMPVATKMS
Summary of the method: as §1

OR10V1 (Homo sapiens) = biological target: T12, OR10V1 (Homo sapiens) (UniProt Q8NGI7)
T12 sequence (whole entry): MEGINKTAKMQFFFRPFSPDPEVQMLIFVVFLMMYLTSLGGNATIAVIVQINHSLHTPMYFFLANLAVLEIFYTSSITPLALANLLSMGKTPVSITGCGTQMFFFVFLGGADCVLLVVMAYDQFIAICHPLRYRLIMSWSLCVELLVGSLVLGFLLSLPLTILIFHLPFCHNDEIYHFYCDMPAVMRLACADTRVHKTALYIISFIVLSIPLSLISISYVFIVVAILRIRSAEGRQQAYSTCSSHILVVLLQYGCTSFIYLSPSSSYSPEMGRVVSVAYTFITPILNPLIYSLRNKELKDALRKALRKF
Summary of the method: as §1

OR10W1 (Homo sapiens) = biological target: T13, OR10W1 (Homo sapiens) (UniProt Q8NGF6)
T13 sequence (whole entry): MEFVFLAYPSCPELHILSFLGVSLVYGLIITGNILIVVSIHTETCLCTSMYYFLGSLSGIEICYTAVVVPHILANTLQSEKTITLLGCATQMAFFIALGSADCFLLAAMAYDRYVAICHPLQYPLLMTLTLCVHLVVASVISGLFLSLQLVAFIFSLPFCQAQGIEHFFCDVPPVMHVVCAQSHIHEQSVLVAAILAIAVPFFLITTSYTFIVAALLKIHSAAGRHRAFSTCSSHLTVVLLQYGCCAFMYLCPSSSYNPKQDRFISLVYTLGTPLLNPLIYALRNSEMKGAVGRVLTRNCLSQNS
Summary of the method: as §1

OR10X1 (Homo sapiens) = biological target: T14, OR10X1 (Homo sapiens) (UniProt Q8NGY0)
T14 sequence (whole entry): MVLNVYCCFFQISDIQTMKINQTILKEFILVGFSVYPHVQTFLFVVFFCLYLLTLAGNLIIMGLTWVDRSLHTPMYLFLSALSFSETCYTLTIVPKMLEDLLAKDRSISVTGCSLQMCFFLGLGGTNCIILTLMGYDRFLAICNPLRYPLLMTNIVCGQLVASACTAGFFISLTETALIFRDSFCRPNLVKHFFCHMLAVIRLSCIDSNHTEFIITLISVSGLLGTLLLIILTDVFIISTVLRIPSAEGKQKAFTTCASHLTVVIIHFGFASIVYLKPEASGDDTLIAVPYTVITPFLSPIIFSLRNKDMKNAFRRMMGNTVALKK
Summary of the method: as §1

OR10Z1 (Homo sapiens) = biological target: T15, OR10Z1 (Homo sapiens) (UniProt Q8NGY1)
T15 sequence (whole entry): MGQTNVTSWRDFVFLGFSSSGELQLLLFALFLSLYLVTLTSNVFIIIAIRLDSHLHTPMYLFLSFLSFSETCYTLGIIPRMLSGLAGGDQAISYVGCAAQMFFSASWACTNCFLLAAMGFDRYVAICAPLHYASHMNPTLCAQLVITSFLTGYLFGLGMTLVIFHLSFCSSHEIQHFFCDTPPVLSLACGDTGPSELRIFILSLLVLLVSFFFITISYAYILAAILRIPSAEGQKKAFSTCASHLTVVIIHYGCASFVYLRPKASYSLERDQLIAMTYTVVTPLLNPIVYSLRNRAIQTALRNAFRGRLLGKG
Summary of the method: as §1

OR11A1 (Homo sapiens) = biological target: T16, OR11A1 (Homo sapiens) (UniProt Q9GZK7)
T16 sequence (whole entry): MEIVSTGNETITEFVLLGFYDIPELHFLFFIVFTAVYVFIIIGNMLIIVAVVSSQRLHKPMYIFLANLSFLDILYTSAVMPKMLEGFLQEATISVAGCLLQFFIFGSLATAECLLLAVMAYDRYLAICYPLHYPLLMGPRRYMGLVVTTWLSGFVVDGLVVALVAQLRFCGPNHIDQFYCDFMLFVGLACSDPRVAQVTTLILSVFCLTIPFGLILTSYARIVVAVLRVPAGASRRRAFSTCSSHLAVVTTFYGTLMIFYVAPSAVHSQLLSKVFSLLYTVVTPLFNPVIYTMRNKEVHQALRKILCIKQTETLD
Summary of the method: as §1

OR11G2 (Homo sapiens) = biological target: T17, OR11G2 (Homo sapiens) (UniProt Q8NGC1)
T17 sequence (whole entry): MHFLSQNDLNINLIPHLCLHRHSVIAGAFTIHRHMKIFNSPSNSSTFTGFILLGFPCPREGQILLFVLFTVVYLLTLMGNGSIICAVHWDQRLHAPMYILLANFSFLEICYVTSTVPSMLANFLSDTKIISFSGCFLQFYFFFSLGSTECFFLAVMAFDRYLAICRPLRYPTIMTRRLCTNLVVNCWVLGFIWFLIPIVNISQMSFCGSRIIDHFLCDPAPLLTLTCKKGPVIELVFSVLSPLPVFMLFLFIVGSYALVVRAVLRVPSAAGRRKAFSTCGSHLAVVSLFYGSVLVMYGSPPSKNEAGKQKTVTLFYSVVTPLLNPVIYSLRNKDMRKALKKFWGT
Summary of the method: as §1

OR11H1 (Homo sapiens) = biological target: T18, OR11H1 (Homo sapiens) (UniProt Q8NG94)
T18 sequence (whole entry): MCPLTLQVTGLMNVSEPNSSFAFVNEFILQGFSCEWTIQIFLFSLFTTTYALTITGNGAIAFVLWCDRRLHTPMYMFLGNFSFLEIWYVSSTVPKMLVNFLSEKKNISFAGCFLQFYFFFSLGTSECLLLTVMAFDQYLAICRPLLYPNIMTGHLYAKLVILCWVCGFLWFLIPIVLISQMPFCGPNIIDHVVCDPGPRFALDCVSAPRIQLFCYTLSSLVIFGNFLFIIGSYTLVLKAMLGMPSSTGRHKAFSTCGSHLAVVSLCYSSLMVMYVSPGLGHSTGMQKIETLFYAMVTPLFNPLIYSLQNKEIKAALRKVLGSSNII
Summary of the method: as §1

Measured: odorant receptor agonist call;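 further: active if original authors judged signal statistically different from baseline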

CCCCOC(=O)C(C)OC(=O)CCC (centres undefined)
inactive: OR10J5 (Homo sapiens)

CCCC(S)CCOC(C)=O (centres undefined)
inactive: all assays above
